Results published in ChEMBL document CHEMBL3870325 (Bioorg Med Chem, 2017).

Tests used:
[1] = target: T1, Receptor tyrosine-protein kinase erbB-2 (Homo sapiens, UniProt P04626); assay: Inhibition of HER2 (unknown origin) assessed as remaining ATP level measured after 15 mins by luminescence analysis
Summary of the method: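 Kinase run as a contracted HTRF assay. Compounds in 3-fold dilution in 2.5% DMSO/kinase buffer, mixed with kinase and substrate, preincubated 15 min at RT. ATP added to start, reaction 30 min at RT. Stopped with Streptavidin-XL665 plus europium-cryptate TK antibody (1:100). Excitation 320 nm, 665/615 nm emission ratio. IC50 from inhibition curves, results from 2 assays.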

cells [2] = conditions: Homo sapiens, A-431, 48 h
cells [3] = conditions: Homo sapiens, NCI-H1975, 48 h
cells [4] = assay type: functional, cell-based; conditions: Homo sapiens, BT-474, 48 h
[5] = target: T2, Epidermal growth factor receptor (Homo sapiens, UniProt P00533)
T2 sequence (P00533 whole entry): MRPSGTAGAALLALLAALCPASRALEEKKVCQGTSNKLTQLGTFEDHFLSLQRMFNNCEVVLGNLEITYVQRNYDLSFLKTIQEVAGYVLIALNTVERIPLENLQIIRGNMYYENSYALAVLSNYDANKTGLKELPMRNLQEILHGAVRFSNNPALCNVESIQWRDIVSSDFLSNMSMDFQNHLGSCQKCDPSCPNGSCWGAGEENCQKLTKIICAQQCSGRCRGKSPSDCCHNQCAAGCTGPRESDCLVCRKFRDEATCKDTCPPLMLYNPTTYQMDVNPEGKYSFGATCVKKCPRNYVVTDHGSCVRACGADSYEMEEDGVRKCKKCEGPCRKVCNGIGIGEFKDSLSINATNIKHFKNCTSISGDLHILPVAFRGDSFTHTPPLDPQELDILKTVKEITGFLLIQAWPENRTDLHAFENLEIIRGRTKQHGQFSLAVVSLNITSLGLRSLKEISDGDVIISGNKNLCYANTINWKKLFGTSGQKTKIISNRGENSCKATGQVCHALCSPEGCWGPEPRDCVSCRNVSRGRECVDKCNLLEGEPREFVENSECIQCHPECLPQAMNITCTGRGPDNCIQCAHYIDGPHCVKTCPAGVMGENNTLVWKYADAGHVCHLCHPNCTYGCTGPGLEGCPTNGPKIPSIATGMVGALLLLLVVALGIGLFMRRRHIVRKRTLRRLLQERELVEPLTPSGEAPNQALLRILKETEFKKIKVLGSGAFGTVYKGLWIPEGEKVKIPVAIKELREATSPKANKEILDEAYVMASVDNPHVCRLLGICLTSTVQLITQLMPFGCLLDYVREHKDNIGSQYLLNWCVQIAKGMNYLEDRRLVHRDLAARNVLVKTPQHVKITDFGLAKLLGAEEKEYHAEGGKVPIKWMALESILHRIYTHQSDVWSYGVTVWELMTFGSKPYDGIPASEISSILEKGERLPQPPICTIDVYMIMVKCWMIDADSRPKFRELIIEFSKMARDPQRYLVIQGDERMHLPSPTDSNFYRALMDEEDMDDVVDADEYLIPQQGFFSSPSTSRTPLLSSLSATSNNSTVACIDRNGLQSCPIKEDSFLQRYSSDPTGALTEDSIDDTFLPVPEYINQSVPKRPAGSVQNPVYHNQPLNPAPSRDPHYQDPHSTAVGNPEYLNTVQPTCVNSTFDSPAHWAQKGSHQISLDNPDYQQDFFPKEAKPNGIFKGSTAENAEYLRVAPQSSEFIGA

[6] = target: T3, Protein deacetylase HDAC6 (Homo sapiens, UniProt Q9UBN7); assay: Inhibition of HDAC6 (unknown origin) using acetylated peptide substrate preincubated for 15 mins followed by substrate addition measured after 60 mins by fluorescence analysis
T3 sequence (Q9UBN7 whole entry): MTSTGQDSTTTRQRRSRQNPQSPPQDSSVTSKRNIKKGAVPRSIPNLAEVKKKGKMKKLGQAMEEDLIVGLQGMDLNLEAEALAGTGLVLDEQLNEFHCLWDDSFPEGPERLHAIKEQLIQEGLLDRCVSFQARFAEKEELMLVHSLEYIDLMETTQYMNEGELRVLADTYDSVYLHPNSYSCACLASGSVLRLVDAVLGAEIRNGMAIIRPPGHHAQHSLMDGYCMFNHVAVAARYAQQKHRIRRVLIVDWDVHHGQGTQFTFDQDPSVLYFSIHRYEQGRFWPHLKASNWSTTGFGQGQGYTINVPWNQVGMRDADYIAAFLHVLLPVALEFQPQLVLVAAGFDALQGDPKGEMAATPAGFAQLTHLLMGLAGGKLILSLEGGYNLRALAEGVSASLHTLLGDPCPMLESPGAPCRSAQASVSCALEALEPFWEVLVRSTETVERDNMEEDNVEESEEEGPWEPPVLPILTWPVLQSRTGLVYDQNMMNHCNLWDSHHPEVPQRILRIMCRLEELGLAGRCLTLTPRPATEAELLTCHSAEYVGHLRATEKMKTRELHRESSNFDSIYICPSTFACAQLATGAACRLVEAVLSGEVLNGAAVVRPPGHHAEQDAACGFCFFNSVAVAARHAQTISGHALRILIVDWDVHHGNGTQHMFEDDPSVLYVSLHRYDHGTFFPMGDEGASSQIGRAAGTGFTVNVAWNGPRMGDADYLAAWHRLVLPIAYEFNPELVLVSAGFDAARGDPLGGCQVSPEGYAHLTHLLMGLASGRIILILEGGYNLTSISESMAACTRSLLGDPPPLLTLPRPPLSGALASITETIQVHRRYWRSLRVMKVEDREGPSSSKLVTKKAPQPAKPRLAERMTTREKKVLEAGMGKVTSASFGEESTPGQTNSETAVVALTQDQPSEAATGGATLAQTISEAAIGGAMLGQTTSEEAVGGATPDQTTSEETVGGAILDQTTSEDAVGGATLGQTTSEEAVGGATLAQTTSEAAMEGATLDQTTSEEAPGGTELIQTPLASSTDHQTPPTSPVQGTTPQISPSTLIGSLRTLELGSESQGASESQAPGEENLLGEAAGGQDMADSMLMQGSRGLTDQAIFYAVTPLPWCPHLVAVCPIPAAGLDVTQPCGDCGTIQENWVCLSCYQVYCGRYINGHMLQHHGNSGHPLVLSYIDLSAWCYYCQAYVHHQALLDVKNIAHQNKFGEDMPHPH

cells [7] = conditions: Homo sapiens, SK-BR-3, 48 h
Histone deacetylase 1 = Histone deacetylase 1 (Homo sapiens, UniProt Q13547); assay: Inhibition of HDAC1 (unknown origin) using acetylated peptide substrate preincubated for 15 mins followed by substrate addition measured after 60 mins by fluorescence analysis
Histone deacetylase 1, sequence (Q13547 whole entry): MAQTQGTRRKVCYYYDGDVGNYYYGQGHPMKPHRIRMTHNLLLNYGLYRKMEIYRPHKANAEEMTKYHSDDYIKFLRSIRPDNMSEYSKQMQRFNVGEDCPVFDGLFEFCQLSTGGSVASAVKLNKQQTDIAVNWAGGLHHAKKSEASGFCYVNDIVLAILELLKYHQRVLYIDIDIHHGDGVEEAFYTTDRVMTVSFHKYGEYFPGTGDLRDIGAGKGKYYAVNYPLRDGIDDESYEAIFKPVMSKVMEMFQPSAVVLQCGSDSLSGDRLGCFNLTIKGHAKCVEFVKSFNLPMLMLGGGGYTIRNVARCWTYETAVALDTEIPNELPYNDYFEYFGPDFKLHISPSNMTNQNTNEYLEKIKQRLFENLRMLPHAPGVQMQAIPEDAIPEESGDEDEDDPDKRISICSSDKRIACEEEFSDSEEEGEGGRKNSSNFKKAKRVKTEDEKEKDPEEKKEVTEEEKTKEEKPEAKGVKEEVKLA

cells [8] = assay type: functional, cell-based; conditions: Homo sapiens, A549, 48 h
[9] = target: T2, Epidermal growth factor receptor; assay: Inhibition of EGFR (unknown origin)
Summary of the method: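 HTRF kinase assay. Compounds were serially diluted 3-fold in 2.5% DMSO/kinase buffer, then mixed with kinase and substrate and preincubated 15 min at RT. The reaction was started with ATP and run 30 min at RT. It was stopped with Streptavidin-XL665 and TK antibody europium cryptate. Read at ex 320 nm, em 665/615 nm ratio. IC50 from inhibition curves; 2 separate assays.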

[10] = target: T1, Receptor tyrosine-protein kinase erbB-2; assay: Inhibition of HER2 (unknown origin)
Summary of the method: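 Homogeneous time-resolved fluorescence kinase assay. Compounds were 3-fold serially diluted in 2.5% DMSO/kinase buffer and preincubated with kinase and substrate for 15 min at RT. ATP started the reaction, which ran 30 min at RT and was stopped with Streptavidin-XL665 plus TK antibody europium cryptate. Read at 320 nm excitation, 665/615 nm emission ratio. IC50 from inhibition curves; two separate assays.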

T1 sequence (P04626 whole entry): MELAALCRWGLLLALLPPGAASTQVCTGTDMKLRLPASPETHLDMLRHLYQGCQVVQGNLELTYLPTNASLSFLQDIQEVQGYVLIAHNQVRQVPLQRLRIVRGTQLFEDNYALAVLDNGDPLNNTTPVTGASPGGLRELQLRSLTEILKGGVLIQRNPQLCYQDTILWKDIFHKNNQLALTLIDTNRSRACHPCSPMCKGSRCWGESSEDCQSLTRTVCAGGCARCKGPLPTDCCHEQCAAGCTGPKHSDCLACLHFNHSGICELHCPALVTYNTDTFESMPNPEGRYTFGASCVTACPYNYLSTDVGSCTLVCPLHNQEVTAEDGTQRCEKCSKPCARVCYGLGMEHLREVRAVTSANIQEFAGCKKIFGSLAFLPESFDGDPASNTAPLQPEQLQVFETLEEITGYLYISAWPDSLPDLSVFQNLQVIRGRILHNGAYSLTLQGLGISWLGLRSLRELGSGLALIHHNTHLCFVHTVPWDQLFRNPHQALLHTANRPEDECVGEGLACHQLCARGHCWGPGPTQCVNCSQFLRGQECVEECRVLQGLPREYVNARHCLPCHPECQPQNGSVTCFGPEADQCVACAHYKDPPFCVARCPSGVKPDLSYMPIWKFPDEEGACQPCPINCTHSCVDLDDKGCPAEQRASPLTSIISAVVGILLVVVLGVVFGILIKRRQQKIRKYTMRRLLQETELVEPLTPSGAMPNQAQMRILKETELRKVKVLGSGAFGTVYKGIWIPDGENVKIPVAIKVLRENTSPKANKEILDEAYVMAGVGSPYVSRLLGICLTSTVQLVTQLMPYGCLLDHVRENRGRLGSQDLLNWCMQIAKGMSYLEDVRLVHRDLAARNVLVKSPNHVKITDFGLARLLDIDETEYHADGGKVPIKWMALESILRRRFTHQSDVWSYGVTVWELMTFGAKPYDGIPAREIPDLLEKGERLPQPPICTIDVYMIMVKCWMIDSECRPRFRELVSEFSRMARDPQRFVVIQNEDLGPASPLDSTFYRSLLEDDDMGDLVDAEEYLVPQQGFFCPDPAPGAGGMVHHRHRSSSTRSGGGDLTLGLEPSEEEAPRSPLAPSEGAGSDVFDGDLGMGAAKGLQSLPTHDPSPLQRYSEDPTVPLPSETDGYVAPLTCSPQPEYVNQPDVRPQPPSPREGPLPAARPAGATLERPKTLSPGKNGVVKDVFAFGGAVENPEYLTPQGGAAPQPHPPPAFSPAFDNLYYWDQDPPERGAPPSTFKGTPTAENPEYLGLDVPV

SMILES	IC50 [1]	IC50 (cells [2])	IC50 (cells [3])	IC50 (cells [4])	IC50 [5]	IC50 [6]	IC50 (cells [7])	IC50 (Histone deacetylase 1)	IC50 (cells [8])	IC50 [9]	IC50 [10]
Cc1ccc(Oc2ccc(Nc3ncnc4ccc(-c5cn(CCCCCC(=O)NO)nn5)cc34)cc2C)cn1	> 1000 nM	–	–	14600 nM	6.4 nM	12.9 nM	–	6.9 nM	8460 nM	–	–
O=C(CCCCCn1cc(-c2ccc3ncnc(Nc4ccc(OCc5nccs5)c(Cl)c4)c3c2)nn1)NO	537 nM	–	–	20600 nM	6.9 nM	14.3 nM	–	7.2 nM	9960 nM	–	–
O=C(CCCCCCC(=O)Nc1ccccc1)NO [VORINOSTAT]	–	2290 nM	–	–	–	–	–	–	–	–	–
C[C@@H]1COC(Nc2ccc3ncnc(Nc4ccc(OCc5nccs5)c(Cl)c4)c3c2)=N1 [VARLITINIB]	–	–	–	–	–	–	–	–	–	7 nM	2 nM

More lines, main results first:

IC50 [1]	IC50 (cells [2])	IC50 (cells [3])	IC50 (cells [4])	IC50 [5]	IC50 [6]	IC50 (cells [7])	IC50 (Histone deacetylase 1)	IC50 (cells [8])	SMILES	IC50 [9]	IC50 [10]
177 nM	1950 nM	8760 nM	3630 nM	0.69 nM	8.4 nM	1270 nM	2.6 nM	510 nM	O=C(CCCCCCn1cc(-c2ccc3ncnc(Nc4ccc(F)c(Cl)c4)c3c2)nn1)NO	–	–
–	150 nM	7250 nM	100 nM	–	–	60 nM	–	510 to 1740 nM	CS(=O)(=O)CCNCc1ccc(-c2ccc3ncnc(Nc4ccc(OCc5cccc(F)c5)c(Cl)c4)c3c2)o1 [LAPATINIB]	–	–
> 1000 nM	–	–	4410 nM	10 nM	13.8 nM	–	5.2 nM	16500 nM	Cc1ccc(Oc2ccc(Nc3ncnc4ccc(-c5cn(CCCCCCC(=O)NO)nn5)cc34)cc2C)cn1	–	–
193 nM	–	–	2200 nM	1.9 nM	94.2 nM	–	38.6 nM	> 50000 nM	O=C(CCCCCn1cc(-c2ccc3ncnc(Nc4ccc(OCc5cccc(F)c5)c(Cl)c4)c3c2)nn1)NO	–	–
